Reference: publication PMC10907882 (Pharmacology Research & Perspectives, 2024)

Legend:
[1] = twice‐daily dosing for 2 weeks; healthy elderly and patients with mild to moderate Alzheimer's disease; cited from earlier work
human calpain‐1 = target: T1, human calpain‐1 (Homo sapiens, UniProt P07384); assay: In vitro calpain assay; assay type: biochemical; settings: read-out: K i for human calpain‐1; purified human calpain‐1; means ± SEM of three experiments or single experiment
T1 sequence (P07384 1-714): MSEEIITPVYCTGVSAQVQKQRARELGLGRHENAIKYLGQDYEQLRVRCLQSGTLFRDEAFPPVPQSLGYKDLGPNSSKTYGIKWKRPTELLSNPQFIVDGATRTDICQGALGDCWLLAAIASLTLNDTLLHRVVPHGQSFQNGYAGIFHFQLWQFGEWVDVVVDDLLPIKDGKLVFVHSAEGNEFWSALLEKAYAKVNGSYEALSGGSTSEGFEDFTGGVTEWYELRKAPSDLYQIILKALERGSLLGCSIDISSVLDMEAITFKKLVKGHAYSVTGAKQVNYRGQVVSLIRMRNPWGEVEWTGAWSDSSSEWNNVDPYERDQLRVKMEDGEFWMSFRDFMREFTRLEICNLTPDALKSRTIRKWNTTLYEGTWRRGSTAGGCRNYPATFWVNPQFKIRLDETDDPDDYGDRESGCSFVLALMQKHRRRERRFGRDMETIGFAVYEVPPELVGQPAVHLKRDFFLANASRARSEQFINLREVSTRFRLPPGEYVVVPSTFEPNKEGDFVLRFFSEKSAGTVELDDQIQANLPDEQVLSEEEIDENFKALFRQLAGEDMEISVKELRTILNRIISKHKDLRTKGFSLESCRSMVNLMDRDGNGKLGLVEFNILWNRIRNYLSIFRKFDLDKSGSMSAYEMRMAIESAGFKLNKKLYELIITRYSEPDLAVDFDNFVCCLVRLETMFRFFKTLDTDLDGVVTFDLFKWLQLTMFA
T1 sequence (P04632 1-268 partner): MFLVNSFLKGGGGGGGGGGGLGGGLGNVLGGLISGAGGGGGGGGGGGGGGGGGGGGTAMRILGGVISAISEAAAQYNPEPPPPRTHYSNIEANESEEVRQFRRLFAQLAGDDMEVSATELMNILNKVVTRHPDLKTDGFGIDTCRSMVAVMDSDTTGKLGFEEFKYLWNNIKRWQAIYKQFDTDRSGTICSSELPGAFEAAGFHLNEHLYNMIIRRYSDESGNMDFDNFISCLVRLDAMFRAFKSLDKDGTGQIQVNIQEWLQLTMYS
Procedure, shortened: (§1)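 Enzymes were purified human erythrocyte calpain-1 (8 μg) or bacterially expressed recombinant human calpain-2. Buffer was 60 mM imidazole-HCl pH 7.3 with 5 mM CaCl₂, 5 mM cysteine, 2.5 mM β-mercaptoethanol, 0.5 mM Suc-Leu-Tyr-AMC and test compound (0–20 μM). Reactions were started with enzyme and run at 30°C for 15 min, reading AMC fluorescence (380/450 nm) every 30 s. IC50 came from sigmoidal fits of linear rates; Ki from mean IC50 assuming competitive binding.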

rec human calpain‐2 = target: T2, rec human calpain‐2 (Homo sapiens, UniProt P17655); assay: In vitro calpain assay; assay type: biochemical
T2 sequence (P17655 1-700): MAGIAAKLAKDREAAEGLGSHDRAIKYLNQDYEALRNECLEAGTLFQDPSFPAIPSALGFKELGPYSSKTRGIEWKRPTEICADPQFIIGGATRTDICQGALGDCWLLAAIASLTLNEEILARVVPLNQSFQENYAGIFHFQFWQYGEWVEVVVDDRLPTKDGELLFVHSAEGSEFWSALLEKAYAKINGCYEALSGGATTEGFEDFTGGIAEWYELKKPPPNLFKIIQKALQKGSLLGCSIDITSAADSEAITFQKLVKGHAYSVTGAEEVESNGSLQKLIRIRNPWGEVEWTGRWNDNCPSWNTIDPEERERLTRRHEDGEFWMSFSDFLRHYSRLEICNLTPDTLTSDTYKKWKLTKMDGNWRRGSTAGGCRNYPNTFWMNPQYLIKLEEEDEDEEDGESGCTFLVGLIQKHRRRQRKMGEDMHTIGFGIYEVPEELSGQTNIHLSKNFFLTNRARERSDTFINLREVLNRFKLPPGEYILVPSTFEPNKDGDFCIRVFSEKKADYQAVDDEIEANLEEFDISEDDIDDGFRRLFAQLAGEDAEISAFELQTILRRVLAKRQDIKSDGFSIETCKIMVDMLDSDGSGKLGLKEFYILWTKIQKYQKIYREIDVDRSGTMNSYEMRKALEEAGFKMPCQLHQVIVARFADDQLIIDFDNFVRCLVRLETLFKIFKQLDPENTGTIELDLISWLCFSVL
Procedure, shortened: as §1

mouse calpain‐1 = target: T3, mouse calpain‐1 (Mus musculus, UniProt O35350); assay: Ex‐vivo calpain assay, mouse pons‐cerebellum membrane fractions, 20 μM calcium; assay type: biochemical; settings: read-out: IC50 for mouse calpain‐1, endogenous brain calpain‐1, membrane fractions
T3 sequence (O35350 1-713): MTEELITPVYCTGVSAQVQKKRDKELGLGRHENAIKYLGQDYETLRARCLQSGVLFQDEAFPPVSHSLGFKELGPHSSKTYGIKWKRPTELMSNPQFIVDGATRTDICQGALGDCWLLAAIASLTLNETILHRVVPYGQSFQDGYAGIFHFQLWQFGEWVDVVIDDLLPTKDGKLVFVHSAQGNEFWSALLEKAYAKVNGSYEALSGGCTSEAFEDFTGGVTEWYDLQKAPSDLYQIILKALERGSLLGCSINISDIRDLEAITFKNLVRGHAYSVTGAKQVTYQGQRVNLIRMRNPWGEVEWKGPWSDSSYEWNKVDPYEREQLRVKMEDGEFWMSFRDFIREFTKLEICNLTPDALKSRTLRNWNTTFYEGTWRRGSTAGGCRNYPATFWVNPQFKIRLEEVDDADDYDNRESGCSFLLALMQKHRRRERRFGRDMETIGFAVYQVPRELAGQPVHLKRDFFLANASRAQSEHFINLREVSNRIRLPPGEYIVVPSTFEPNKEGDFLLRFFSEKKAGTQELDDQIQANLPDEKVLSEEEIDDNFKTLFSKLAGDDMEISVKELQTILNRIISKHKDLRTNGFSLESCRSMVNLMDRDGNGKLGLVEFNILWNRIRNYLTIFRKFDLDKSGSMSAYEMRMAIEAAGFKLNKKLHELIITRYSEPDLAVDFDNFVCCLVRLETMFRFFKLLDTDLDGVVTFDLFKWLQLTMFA
T3 sequence (O88456 1-268 partner): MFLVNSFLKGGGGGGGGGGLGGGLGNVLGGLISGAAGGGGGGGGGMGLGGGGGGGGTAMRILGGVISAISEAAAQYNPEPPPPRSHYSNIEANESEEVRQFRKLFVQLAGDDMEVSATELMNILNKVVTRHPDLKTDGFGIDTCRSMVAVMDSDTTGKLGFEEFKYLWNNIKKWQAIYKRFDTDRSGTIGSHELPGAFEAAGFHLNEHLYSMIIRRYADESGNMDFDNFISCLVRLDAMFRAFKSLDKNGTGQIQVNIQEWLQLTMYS
Procedure, shortened: (§2)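 Membrane fractions from mouse pons-cerebellum were resuspended in 60 mM imidazole-HCl pH 7.3 with 5 mM cysteine and 2.5 mM β-mercaptoethanol and exposed to test compound concentrations. Calpain-1 was assayed in wild-type membranes with 20 μM calcium. Calpain-2 was assayed in calpain-1 knockout membranes with 2 mM calcium. Substrate was Suc-Leu-Tyr-AMC (0.5 mM). Two experiments.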

mouse calpain‐2 = target: T4, mouse calpain‐2 (Mus musculus, UniProt O08529); assay: Ex‐vivo calpain assay, mouse pons‐cerebellum membrane fractions, 2 mM calcium; assay type: biochemical; settings: mouse brain enzymes
T4 sequence (O08529 1-700): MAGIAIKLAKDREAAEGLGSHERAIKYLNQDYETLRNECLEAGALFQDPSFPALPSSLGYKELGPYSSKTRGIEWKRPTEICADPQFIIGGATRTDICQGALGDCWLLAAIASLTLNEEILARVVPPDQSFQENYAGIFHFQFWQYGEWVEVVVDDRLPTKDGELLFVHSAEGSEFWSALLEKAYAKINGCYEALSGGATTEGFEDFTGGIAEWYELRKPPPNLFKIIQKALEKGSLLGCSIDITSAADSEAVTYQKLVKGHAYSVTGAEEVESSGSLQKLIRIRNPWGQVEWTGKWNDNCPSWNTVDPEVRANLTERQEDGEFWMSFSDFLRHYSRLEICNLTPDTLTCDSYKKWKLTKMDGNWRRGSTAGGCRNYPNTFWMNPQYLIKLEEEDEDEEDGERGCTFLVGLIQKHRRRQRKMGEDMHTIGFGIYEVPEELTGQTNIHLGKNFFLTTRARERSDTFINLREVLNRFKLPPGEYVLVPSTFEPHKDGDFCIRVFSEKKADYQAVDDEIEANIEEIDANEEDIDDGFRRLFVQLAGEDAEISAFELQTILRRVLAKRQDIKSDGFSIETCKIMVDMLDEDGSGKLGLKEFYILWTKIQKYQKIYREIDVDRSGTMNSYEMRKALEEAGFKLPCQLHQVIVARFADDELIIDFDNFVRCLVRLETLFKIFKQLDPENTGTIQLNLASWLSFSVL
T4 sequence (O88456 1-268 partner): T3 sequence (O88456 1-268 partner)
Procedure, shortened: as §2

calpain‐2 = settings: reported; cited from earlier work

Structure (SMILES)	adverse effects in Phase I [1]	Ki (human calpain‐1) [nM]	Ratio 1/2 (K i calpain‐1 / calpain‐2) (rec human calpain‐2; human enzymes)	Ki (rec human calpain‐2; read-out: K i for rec human calpain‐2, recombinant human calpain‐2, means ± SEM of three experiments or single experiment) [nM]	IC50 (mouse calpain‐1) [nM]	Ratio 1/2 (IC50 calpain‐1 / calpain‐2) (mouse calpain‐2)	difference in K i values for calpain‐2 vs calpain‐1 (calpain‐2) [fold]
O=C(NC1CC1)C(=O)C(Cc1ccccc1)NC(=O)[C@H]1CCC(=O)N1Cc1ccccc1 (stereo partly shown) [ABT‐957]	did not result in significant adverse effects	–	–	–	–	–	–
CCC(NC(=O)[C@H](CC(C)C)NC(=O)OCc1ccccc1)C(=O)C(=O)NCc1cc(OC)cc(OC)c1 (stereo partly shown) [Compound C2I, Z‐Leu‐Abu‐CONH‐CH2‐C6H3(3,5‐(OMe)2)]	–	124 ± 6	2.3	55 ± 7	1130	26	100
